# In the library only some 2.4% were active in any assay of this set; here they are far more common.
# Runt-CBFb FRET: inhibitors of RUNX1 Runt–CBFb binding, primary screen, biochemical, FRET, Cerulean-Runt, Venus-CBFb, uHTS; Cerulean-Runt/Venus-CBFb FRET ratio 530/480, 1 h; inhibition, % at 20 µM; hit rate 0.46% among 220,000; AID 1496, 2009;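 active means inhibition over about 50% at 20 µM in the single-dose screen, limit read from the data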;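 further: 0% = DMSO wells and 100% = excess unlabeled CBFb competitor control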
#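 System: Cerulean-labeled Runt domain protein | Quantity: 100 nM of each labeled protein | Schedule: 1 h compound exposure, room temperature | Detection: Fluorescence energy transfer, 422 nm excitation, 530/480 nm emission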
# LANA-H2B inh: blockers of LANA interaction with H2A/H2B – biochemical, FP readout, HTS, primary screen; cell-free LANA-H2A/H2B peptide, fluorescence polarization; inhibition, % (concentration not given with the values); Protein LANA1 (Human herpesvirus 8 type P (isolate GK18)), Q9QR71; hit rate 0.6% among 320,000; in the data active means inhibition mostly above about 10%, no sharp cut-off; inactive means mostly below about 6.7%
# Target sequence (Q9QR71 whole entry, looked up): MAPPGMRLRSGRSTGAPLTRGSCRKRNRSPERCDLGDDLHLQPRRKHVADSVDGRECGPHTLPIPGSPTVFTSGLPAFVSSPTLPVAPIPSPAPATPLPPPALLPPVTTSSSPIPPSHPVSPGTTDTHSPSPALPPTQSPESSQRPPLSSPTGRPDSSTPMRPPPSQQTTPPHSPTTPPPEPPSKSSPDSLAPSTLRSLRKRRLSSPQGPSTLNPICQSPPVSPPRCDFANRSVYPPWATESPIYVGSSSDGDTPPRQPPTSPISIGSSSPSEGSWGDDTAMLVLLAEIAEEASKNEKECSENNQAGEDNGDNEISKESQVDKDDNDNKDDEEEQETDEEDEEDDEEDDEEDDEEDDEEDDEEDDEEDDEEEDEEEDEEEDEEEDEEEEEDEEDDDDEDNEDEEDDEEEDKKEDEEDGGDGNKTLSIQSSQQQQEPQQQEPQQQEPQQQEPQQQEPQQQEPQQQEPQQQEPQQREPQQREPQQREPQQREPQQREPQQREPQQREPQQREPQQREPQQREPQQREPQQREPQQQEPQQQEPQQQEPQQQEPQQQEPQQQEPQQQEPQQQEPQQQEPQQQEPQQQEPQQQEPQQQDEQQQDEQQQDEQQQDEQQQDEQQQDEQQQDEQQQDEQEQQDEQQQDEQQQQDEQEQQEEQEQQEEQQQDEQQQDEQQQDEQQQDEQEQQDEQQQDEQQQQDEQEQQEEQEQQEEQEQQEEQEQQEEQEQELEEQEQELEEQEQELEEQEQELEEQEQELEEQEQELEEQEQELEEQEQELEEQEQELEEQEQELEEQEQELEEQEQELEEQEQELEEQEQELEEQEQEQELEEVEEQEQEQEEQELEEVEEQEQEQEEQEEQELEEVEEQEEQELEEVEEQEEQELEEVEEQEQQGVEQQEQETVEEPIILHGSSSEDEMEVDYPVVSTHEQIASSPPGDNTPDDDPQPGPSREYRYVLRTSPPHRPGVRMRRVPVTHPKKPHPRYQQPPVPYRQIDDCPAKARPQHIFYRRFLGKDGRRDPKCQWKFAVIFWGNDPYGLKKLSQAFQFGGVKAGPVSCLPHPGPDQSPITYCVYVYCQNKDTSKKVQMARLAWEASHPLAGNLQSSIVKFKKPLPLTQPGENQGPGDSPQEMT
# Runt-SMMHC FRET: inhibitors of RUNX1 Runt–CBFb-SMMHC binding, primary screen, biochemical, FRET, Cerulean-Runt, Venus-CBFb-SMMHC, uHTS | Runt-related transcription factor 1 (Homo sapiens) + Core-binding factor subunit beta … | Cerulean-Runt/Venus-CBFb-SMMHC FRET ratio 530/480, 1 h | inhibition, % at 20 µM | hit rate 0.74% among 220,000;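 active means mean inhibition across duplicate retests at 20 µM reaching about 50%, limit read from the data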;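 further: 0% = DMSO wells and 100% = wells with excess untagged CBFb-SMMHC; inhibitors lower the FRET ratio by blocking Runt binding to CBFb-SMMHC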
# EBV gp42 block: Epstein-Barr virus gp42 inhibitors, primary screen, biochemical, uHTS, fluorescence polarization; Glycoprotein 42 (Epstein-Barr virus (strain AG876)), Q1HVG2; Fluorescence polarization binding assay, mP read-out; inhibition, % (tested at 21.74 µM); hit rate 0.42% among 220,000; AID 1085, 2008; in the data active means inhibition above about 50%
# MEX-5 binding: MEX-5 zinc finger RNA-binding disruptors – biochemical, C. elegans, fluorescence polarization, MLPCN library, primary screen; Zinc finger protein mex-5 (Caenorhabditis elegans), Q9XUB2; MEX-5/FITC-TCR2 RNA binding; hits give low values; activity score (negative = inhibition of binding), % at 10 µM; hit rate 0.38% among 300,000;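 active means inhibition past about -25% in most replicates, and total fluorescence under double the plate's negative control median, limit read from the data; inconclusive means replicates evenly split on the limit, or fluorescence at least double controls; inactive means too little inhibition in most replicates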;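 further: 0% = DMSO and -100% = 5 µM competing unlabeled TCR2 RNA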
# RanGTP-Imp inh: inhibitors of RanGTP-importin-beta interaction, primary screen, biochemical, FRET, CFP-Ran, YFP-importin-beta, homogeneous; Ran GTPase (GTP-bound) - importin-beta complex; cell-free CFP-Ran/YFP-importin-beta FRET ratio; inhibition, % (test concentration not listed); hit rate 1.1% among 300,000; AID 2216, 2009;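 active means more than half of the replicate wells show a fall in the fluorescence ratio signal beyond about 16%, limit read from the data, passing the limit was not always enough; inconclusive means exactly half of the replicate wells pass the set limit; inactive means fewer than half of replicates pass the limit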;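 further: 0% = DMSO wells and 100% = Ran loaded with GDP instead of GTP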
# * = called active by the depositor; ? = inconclusive; nt = no result shown.
SMILES,Runt-CBFb FRET,LANA-H2B inh,Runt-SMMHC FRET,EBV gp42 block,MEX-5 binding,RanGTP-Imp inh
CC1(C)CC(=O)C=C(Nc2ccc(O)c(C(=O)O)c2)C1,nt,5,nt,nt,1,-3
N=c1oc2ccccc2cc1-c1nc(-c2ccccc2)cs1,-60,3,-160,-2,2,44*
CC1C(=O)N2CCCc3cc(NC(=O)C4CCCCC4)cc1c32 (configuration not stated),nt,2,nt,nt,-2,3
COC(=O)c1ccc(C(c2c(C)n(C)n(-c3ccccc3)c2=O)c2c(C)n(C)n(-c3ccccc3)c2=O)cc1,nt,1,nt,nt,2,-3
Cc1ccc(N2CC(C(=O)NCc3n[nH]c(=O)c4ccccc34)CC2=O)cc1C (configuration not stated),nt,-4,nt,nt,2,3
N#Cc1cc2c(=O)n3ccccc3nc2n(CCN2CCOCC2)c1=O,103*,nt,143*,nt,nt,nt
COc1ccc(S(=O)(=O)N2CCC(C(=O)NCCC(=O)NCc3ccccc3OC)CC2)cc1,nt,14*,nt,nt,1,1
O=c1cc(CN2CCN(S(=O)(=O)c3ccccc3)CC2)nc2sccn12,-1,-3,-2,5,-1,3
CN1CCc2c(sc(NC(=O)c3cc4cc([N+](=O)[O-])ccc4s3)c2C(N)=O)C1,5,nt,17,-16,4,4
O=C1NC(=S)/C(=C\c2ccc(-c3ccccc3Cl)o2)S1,17,1,-20,60*,-42*,0
COc1ccc2cc(C#N)c(N3CCN(Cc4nnnn4CCC(C)C)CC3)nc2c1,-4,-7,0,-13,-2,-5
CCCCn1c(=O)nc2n(-c3ccccc3)c3ccccc3cc-2c1=O,10,3,60*,-10,-6,142*
CCOc1ccc(C(=O)Nc2ccc(S(=O)(=O)N3CCN(C)CC3)cc2)cc1,nt,15*,nt,nt,0,-1
CCCc1cc(=O)oc2c(CN3CCOCC3)c(O)ccc12,nt,0,90*,-2,-2,5
CC(Oc1cccc(Cl)c1)c1ccnc2nc(/N=C/N(C)C)nn12 (configuration not stated),0,112*,0,3,0,5
O=C1CCCC(O)=C1C=Nc1ccc(O)cc1,2,17*,5,3,-2,4
CSc1ccccc1OCc1cc(C(=O)NC2CCc3ccccc32)no1 (configuration not stated),nt,-10,nt,nt,1,3
CN(C)CCNC(=O)C(=O)NCC1OCCN1S(=O)(=O)c1ccc2c(c1)OCCO2 (configuration not stated),1,3,-2,4,2,6
O=C(O)c1cccc(-n2cccc2/C=C2/NC(=O)N(c3ccc(Cl)cc3)C2=O)c1,39,nt,13,95*,nt,nt
CC(=O)Nc1nc2n(n1)C(c1ccc(Cl)cc1)C=C(C)N2 (configuration not stated),31,0,83*,-5,-2,-1
CC(C)(C)C(=O)Nc1ccnn1C1CCN(C(=O)c2ccc(Cl)cc2F)CC1,nt,26*,nt,nt,2,1
COc1ccc(CCCC(=O)NC(C)c2ccccc2)cc1 (configuration not stated),0,-4,8,-16,1,6
COc1ccc(C[C@H]2CN3C(=NC[C@@H]3Cc3ccc(O)cc3)N2C[C@H](C)NC(=O)c2ccc(C)c(Br)c2)cc1,1,-2,3,-15,3,-2
O=C(Nc1ccccn1)c1ccc2ccccc2c1O,nt,0,nt,nt,2,-2
CSc1nc(N(CCO)CCO)c2sc3nc(-c4ccco4)c4c(c3c2n1)CCC4,-3,nt,-20,56*,1,-4
SMILES,Runt-CBFb FRET,LANA-H2B inh,Runt-SMMHC FRET,EBV gp42 block,MEX-5 binding,RanGTP-Imp inh
COC(=O)c1ccc(C(=O)NC2CCCN(Cc3ccc(Cl)cc3)C2)nc1 (configuration not stated),nt,0,nt,nt,-1,1
OC(CNC1CCCCC1)COCCOc1ccc(Br)cc1 (configuration not stated),-3,-6,4,-18,-1,-3
CCN(CC)c1ccc2cc(-c3nnc(-c4ccccc4)o3)c(=O)oc2c1,5,2,83*,21,?,115*
O=c1oc2c(CN3CCOCC3)c(O)c(Cl)cc2c2c1CCCC2,105*,0,42,-8,-4,85*
COc1cc(C=C(c2nc3ccccc3s2)c2nc3ccccc3s2)cc(OC)c1O,26,3,2,-21,-1,36*
Cc1ccc(CCN2CC(C(=O)N3CCN(c4ccc(F)cc4)CC3)CC2=O)cc1 (configuration not stated),-5,22*,-2,-19,3,3
Cc1c(C(C)NC(=O)c2cc(COc3cccc4cnccc34)on2)cnn1C (configuration not stated),nt,25*,nt,nt,-1,1
Cc1ccc(OCCN(C)C(=O)C2CCC(=O)N(CC3CCCCC3)C2)cc1 (configuration not stated),nt,0,nt,nt,-7,?
COc1cc(/C=C2/C(=O)NN(c3cccc(C)c3)C2=O)cc([N+](=O)[O-])c1O,0,-5,-7,-2,-27*,-2
CN(C)C(=O)c1ccccc1NC(=O)Cc1cccc2ccccc12,nt,-4,nt,nt,2,0
N=c1c(C(=O)NCC2CCCO2)cc2c(=O)n3ccccc3nc2n1C1CCCCC1 (configuration not stated),nt,-1,nt,nt,-5,12
CC(C)CNC(=O)c1ccccc1NC(=O)c1ccc(CSc2ccccc2)cc1,-5,1,-3,-3,-1,-8
Cc1cccn2c(=O)c3cc(C(=O)NCCN4CCOCC4)c(=N)n(CCc4ccccc4)c3nc12,11,0,41,-9,-1,185*
CC(C)c1onc(C(=O)N2CCCCCC2)c1[N+](=O)[O-],1,33*,4,7,-1,7
COc1ccc(/C=c2\sc3nc(-c4ccccc4OC)nn3c2=O)c(OC)c1,-19,0,-40,16,-33*,-8
Cc1ccc(C)n1-c1sc2c(c1C(=O)O)CCCC2,7,0,-6,3,-1,0
COc1ccc(S(=O)(=O)NC2CCc3ccccc32)cc1OC (configuration not stated),nt,-1,nt,nt,1,-3
CC(=O)Nc1ccc(S(=O)(=O)c2c(N)n(CCN3CCOCC3)c3nc4ccccc4nc23)cc1,30,1,10,-21,-2,-2

# From PubChem BioAssay
